Compound activity deposited in PubChem by several laboratories.
bCat KO growth: beta-catenin-lacking colon tumor cell growth suppression; HCT116 beta-catenin knockout viability, CellTiter-Glo, 60 h; active compounds read low; viability, % at 10 µM; actives 1.5% (n = 140,000); AID 818;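 active = viability at or under a set limit, the compound median less 4 SD, cut at about 6% in these data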;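 note: 0% = Hyamine 1622 control at 20 µM and 100% = untreated cell control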
Fibroblast inh: blocks proliferation of human lung fibroblasts. viability, % at 10 µM. actives 1.1% (n = 85,000). AID 719. LL 47 human lung fibroblast viability, ATP luminescence; active compounds read low;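 active = viability at or below 50% in the single dose screen; inactive = viability above 50%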;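 note: compound exposure lasted 72 h before the ATP readout; 100% = median luminescence of untreated cell-only wells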
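material = human LL 47 lung fibroblast cells | dosing = compounds added from tenfold dosing solution, 0.1% DMSO final | timing = overnight cell rest, 72 h compound treatment at 37 °C | measured by = CellTiter-Glo luminescence measuring cellular ATP | evaluation = % viability versus median cells-only luminescence | control set = cell-only wells, no compound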
HUVEC inhibit: human endothelial cell proliferation inhibition. HUVEC proliferation, CellTiter-Glo luminescence, 72 h; active compounds read low. viability, % at 10 µM (by protocol). actives 1.1% (n = 86,000);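 active = viability at or below 30%; inactive = viability above 30%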;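 note: 100% = median luminescence of DMSO-only cell control wells on each plate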
HCT116 PTEN-null: PTEN-deleted cell growth suppression. HCT116 PTEN-null viability, CellTiter-Glo, 60 h; active compounds read low. viability, % at 10 µM. actives 1.2% (n = 140,000). AID 827;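 active = viability at or below a set limit, 4 SD under the median of all tested compounds, cut at about 3.7% in these data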;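 note: PTEN knockout HCT116 line with beta catenin targeted HCT116 as companion control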
Phagocytosis inh: macrophage phagocytosis inhibition; J774A.1 macrophage IgG-bead phagocytosis, imaging; inhibition, % at 5 µM; actives 0.07% (n = 110,000); AID 1029;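 active = inhibition above the mean of the plate negative controls plus 5 SD, cut at about 13% in these data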;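 note: phagocytic index as fraction of beads internalized from green versus red external bead signal; plate controls were DMSO negative control for no effect and cytochalasin-D positive control for full effect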
H69AR growth 86K: blocks growth of human H69AR lung tumor cells; viability, % at 10 µM; actives 6% (n = 85,000); H69AR lung tumor viability, ATP luminescence, 72 h; active compounds read low; AID 598;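 active = viability at or below 40%; inactive = viability above 40%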;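 note: multidrug resistant small cell line overexpressing MRP-1 efflux transporter; 100% = mean luminescence of untreated control wells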
* marks the source's active call; other numbers are inactive results; nt = no result shown; [ ] = another dose, or the depositor's remark. The full list was thinned out, with hits kept by preference.

SMILES	bCat KO growth	Fibroblast inh	HUVEC inhibit	HCT116 PTEN-null	Phagocytosis inh	H69AR growth 86K
COc1cc(NC(=O)CN2C(=O)NC(c3ccccc3)(c3ccccc3)C2=O)c(C)cc1[N+](=O)[O-]	81.8	nt	nt	76.8	-4.2	nt
COc1cccc(NC(=O)Cn2cnc3sc(C)c(S(=O)(=O)N4CCCCC4)c3c2=O)c1	87.7	97.0	94.7	89.0	4.6	91.9
Cc1ccc(-c2nc3ncccc3o2)cc1NC(=O)c1cc2ccccc2o1	48.4	103.7	82.6	48.3	-0.2	97.7
Cc1ccc2nc(/C(C#N)=C\c3ccc([N+](=O)[O-])o3)[nH]c2c1	1.9*	nt	nt	1.5*	33.4*[fluoresces]	nt
CN(C)c1cccc(C(=O)Nc2cc(C(F)(F)F)ccc2-n2cnc3ccccc32)c1	70.8	nt	nt	61.6	-7.7	nt
C#CCSc1nsc(SCC#C)c1C#N	2.7*	nt	nt	5.3	nt	nt
Cc1ccc(-c2nc3cccnc3o2)cc1NC(=O)COc1ccc(Cl)cc1C	95.1	62.6	33.3	23.0	4.8	6.9*
COc1ccc(Cl)cc1NC(=O)Nc1ccc(Br)cn1	75.8	90.8	97.6	68.2	0.8	37.7*
O=C(Oc1c(Cl)cc(Cl)c2cccnc12)c1cccc([N+](=O)[O-])c1	4.4*	nt	nt	10.1	-10.9	nt
Cc1ccc2c(c1)C(=O)c1ccccc1CS2=O (centres undefined)	99.3	nt	nt	96.6	-0.4	nt
COc1ccc(-c2cnnc(N/N=C/c3c(C)nn(-c4ccccc4)c3Cl)n2)cc1	4.7*	nt	nt	2.9*	-4.0	nt
O=C(Oc1ccc(NC2=C(Cl)C(=O)c3ccccc3C2=O)cc1)c1ccc([N+](=O)[O-])cc1	0.9*	nt	nt	1.1*	nt	nt
CCOc1cc(N2CCOCC2)c(OCC)cc1NC(=O)COc1ccc2ccc(=O)oc2c1	35.4	nt	nt	26.4	-4.6	nt
CCn1cc(CNC(=O)CCSc2nc(-c3ccco3)cc(C(F)(F)F)n2)cn1	67.1	100.5	81.5	54.5	-2.1	31.6*
O=C(Nc1ccc(Br)cn1)c1ccc2nccnc2c1	nt	87.7	65.4	nt	nt	33.9*
COc1ccnc(N=CNOCc2ccc(F)cc2Cl)c1C#N	111.7	108.6	112.7	114.5	nt	98.8
O=C(Nc1nc2ccccc2s1)c1cc2c(s1)-c1ccccc1OC2	61.4	30.4*	44.8	48.3	-0.7	17.7*
COc1ccc2c(c1)c(=O)oc1cc(OCC(=O)N3CCc4ccccc4C3)ccc12	89.6	97.0	56.0	83.8	0.3	28.8*
CC(=O)c1sc(Nc2nc3ccc(F)cc3s2)nc1C	49.8	94.3	56.6	50.0	-3.0	20.8*
O=C(/C=C/c1ccccc1)c1ccc2c(c1)OCCCCO2	3.5*	nt	nt	4.7	2.7	nt
Cc1ccccc1NC(=O)c1ccc(N/N=C/c2ccccc2O)c([N+](=O)[O-])c1	45.4	nt	nt	33.0	-1.7	nt
COc1ccc(Nc2nnc(SCc3cc([N+](=O)[O-])cc4c3OCOC4)s2)cc1	84.9	nt	nt	88.6	1.7	nt
COc1nnc(-c2ccc(N3CCCCC3)c(NC(=O)C3CCCCC3)c2)c2ccccc12	11.3	98.1	65.6	11.8	nt	8.7*
COc1cc(CN(C(=S)NCC(=O)NC2CC2)C2CCCC2)cc(OC)c1OC	100.9	nt	nt	94.2	-6.0	nt
O=C(CN1CCC(O)CC1)N1c2ccccc2C=Cc2ccccc21	99.3	102.5	93.2	102.0	-0.2	88.7
SMILES	bCat KO growth	Fibroblast inh	HUVEC inhibit	HCT116 PTEN-null	Phagocytosis inh	H69AR growth 86K
Clc1ccc(OCc2nnc(SCCN3CCCCC3)n2Cc2ccco2)cc1	9.6	84.8	75.1	16.4	0.8	14.9*
Cc1cc(C)c(C)c(S(=O)(=O)N2CCN(Cc3nc4ccccc4[nH]3)CC2)c1C	68.0	97.6	87.8	73.6	nt	41.6
COc1ccc2c(c1)c(C(=O)CNc1nc(C)cs1)c(C)n2C	81.3	89.8	86.6	71.4	-4.2	68.4
COc1cc(C2Nc3cccc4cccc(c34)N2)cc(OC)c1O	90.7	106.6	81.5	88.7	nt	18.8*
CC1(C)Cc2c(C#N)c(OCC(=O)c3ccc(Cl)cc3)nc(-c3ccco3)c2CO1	86.5	41.5*	59.9	74.7	-1.0	57.6
S=C(Nc1cccc(Cl)c1Cl)Nn1cnnc1	92.3	nt	nt	97.3	-5.8	nt
COc1ccc(C2=Nn3c(nnc3-c3ccc(OC)cc3)SC2)cc1	15.8	41.8*	47.2	13.9	10.6	21.7*
CCC(C)[C@H](NC(=O)NCCCn1ccnc1)C(=O)OC (some centres undefined)	87.0	nt	nt	103.0	nt	nt
Cc1ccc(Cn2ccc(NC(=O)c3cc(-c4cccs4)on3)n2)cc1	90.0	100.5	76.4	98.9	0.7	80.3
CC(C)Sc1nnc([C@H](Cc2c[nH]c3ccccc23)NC(=O)OC(C)(C)C)o1	98.2	94.6	91.4	86.1	-1.8	74.2
N#CC1=C(SCc2ccccc2Cl)NC(=O)C(C(N)=O)C1 (centres undefined)	95.0	101.6	94.3	90.2	0.1	94.5
Oc1ccc(N=Nc2c(O)ccc3ccccc23)cc1	46.5	nt	nt	46.7	2.6	nt
CCOC(=O)c1ccc(NC(=O)CCc2nc(-c3ccccc3Cl)no2)cc1	29.0	95.4	45.0	35.6	-1.3	29.3*
O=C(Nc1nccs1)c1cc2c(s1)-c1ccccc1OC2	24.8	nt	nt	16.8	0.4	nt
CCOC(=O)c1c(CSc2ccccc2)n(C)c2cc(Br)c(OCC(O)CNC(CO)(CO)CO)cc12 (centres undefined)	1.5*	nt	nt	2.1*	-2.8	nt
CC(C)N=C(NS(=O)(=O)c1ccccc1)C(Cl)(Cl)Cl	3.5*	nt	nt	2.0*	-4.2	nt
O=C1Nc2ccccc2/C1=C/C(=O)c1cccs1	2.0*	33.9*	68.0	1.6*	nt	0.7*
O=C(Nc1cccc(-c2nc3ncccc3o2)c1)c1cc2ccccc2o1	94.3	108.3	48.6	76.9	-0.5	15.6*
Cc1cc2nc(C)n(CCCNC(=O)Nc3ccc(F)cc3)c2cc1C	98.7	98.5	105.7	88.0	nt	87.6
Cn1c(CCN2CCN(c3ccccc3)CC2)nc2cc(NC(=O)c3ccco3)ccc21	78.4	96.5	88.0	64.7	-0.9	21.2*
COc1ccc(Nc2ncc(C(=O)N3CCN(Cc4ccccc4)CC3)c3ccccc23)cc1	3.9*	77.9	52.3	3.4*	nt	62.3
O=C(NCc1ccco1)c1cnn2c(C(F)(F)F)cc(-c3cccs3)nc12	80.3	86.5	91.8	69.4	-0.2	7.1*
O=c1c2cnn(-c3ccccc3Cl)c2ncn1Cc1cccnc1	97.4	79.9	91.3	98.9	-0.2	88.3
CCOC(=O)N1CCC(n2c(=S)[nH]c3cc(OC)c(OC)cc3c2=O)CC1	94.8	103.7	97.6	94.2	-0.3	33.8*
O=C(Nc1nnc(COc2ccccc2)s1)C1CCN(S(=O)(=O)c2ccc(Cl)cc2)CC1	88.9	80.5	77.1	86.6	-1.8	33.0*
CCOC(=O)N1CCN(c2ncnc3c2oc2nc(C(C)C)c4c(c23)CCC4)CC1	89.5	98.4	23.6*	82.8	1.0	47.6
COc1cccc(CNc2ccc(N3CCC(C)CC3)cc2)c1OC	58.9	99.0	92.6	73.9	nt	13.7*
CC1(C)OC2OC(COC(=O)c3ccccc3)C3OC(C)(C)OC3C2O1 (centres undefined)	89.2	nt	nt	94.5	-8.6	nt
CCOc1ccc(Cl)cc1S(=O)(=O)n1cnc2ccccc21	46.5	61.8	58.8	43.0	0.6	19.9*
